Laboratory results taken from ChEMBL document CHEMBL2157868, “Design, synthesis, and preliminary biological evaluation of 6-O-glucose-azomycin adducts for diagnosis and therapy of hypoxic tumors” (J Med Chem, 2012).
The source made the active and inactive calls. The rule behind the calls is not given here.

How the values were obtained:
[1] = target: T1, Solute carrier family 2, facilitated glucose transporter member 1 (Homo sapiens) (UniProt P11166); assay: Binding affinity to recombinant GLUT1 expressed in Xenopus oocytes assessed as inhibition of [14C]glucose uptake after 20 mins by liquid scintillation counting; assay type: cell-based; settings: Oocyte
T1 sequence (whole entry): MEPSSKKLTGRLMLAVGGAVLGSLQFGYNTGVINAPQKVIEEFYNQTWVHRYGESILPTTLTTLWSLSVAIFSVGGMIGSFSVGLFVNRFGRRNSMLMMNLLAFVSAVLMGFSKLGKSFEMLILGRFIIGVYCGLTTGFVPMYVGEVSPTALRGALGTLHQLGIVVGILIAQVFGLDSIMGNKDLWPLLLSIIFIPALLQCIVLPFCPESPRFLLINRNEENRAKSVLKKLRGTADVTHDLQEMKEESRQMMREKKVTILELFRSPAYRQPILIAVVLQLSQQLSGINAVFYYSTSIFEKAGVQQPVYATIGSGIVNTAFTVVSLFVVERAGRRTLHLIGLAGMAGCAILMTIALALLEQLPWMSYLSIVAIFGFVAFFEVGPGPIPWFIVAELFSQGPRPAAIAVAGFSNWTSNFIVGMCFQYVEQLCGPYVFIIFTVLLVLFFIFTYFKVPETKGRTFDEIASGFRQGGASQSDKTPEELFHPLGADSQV
Summary of the method: (§1)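 Xenopus oocytes expressing the GLUT were incubated in groups of 10−12 in Na⁺ transport medium (Hepes, pH 7.5) with [¹⁴C]glucose (1 μCi/mL) and inhibitor for 20 min at 20 °C. Oocytes were washed six times in ice-cold medium, dissolved in 1% SDS, and counted by liquid scintillation. Uptake inhibition was plotted against inhibitor concentration; for GLUT-2, EC50 came from four-parameter logistic fitting.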

[2] = target: T2, Solute carrier family 2, facilitated glucose transporter member 2 (Homo sapiens) (UniProt P11168); assay: Binding affinity to recombinant GLUT2 expressed in Xenopus oocytes assessed as inhibition of [14C]glucose uptake after 20 mins by liquid scintillation counting; assay type: cell-based; settings: Oocyte; summary of the method: as §1
T2 sequence (whole entry): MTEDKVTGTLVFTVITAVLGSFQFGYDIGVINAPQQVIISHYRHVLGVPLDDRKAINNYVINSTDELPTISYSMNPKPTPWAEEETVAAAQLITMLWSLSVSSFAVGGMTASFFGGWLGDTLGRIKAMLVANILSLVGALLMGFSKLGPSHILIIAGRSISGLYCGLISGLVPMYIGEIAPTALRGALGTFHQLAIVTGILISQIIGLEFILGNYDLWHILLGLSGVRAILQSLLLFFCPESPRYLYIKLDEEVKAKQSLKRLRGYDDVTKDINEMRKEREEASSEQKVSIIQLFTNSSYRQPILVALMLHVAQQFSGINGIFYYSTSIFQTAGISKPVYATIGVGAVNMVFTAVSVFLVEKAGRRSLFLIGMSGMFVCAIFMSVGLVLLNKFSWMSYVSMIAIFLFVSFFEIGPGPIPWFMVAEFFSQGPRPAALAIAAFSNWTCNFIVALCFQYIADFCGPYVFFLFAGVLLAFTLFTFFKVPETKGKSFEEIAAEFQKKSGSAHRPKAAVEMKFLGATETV

[3] = Cytotoxicity against human MOO6X cells assessed as survival fraction ratio under hypoxic condition at 0.5 mM incubated for 30 mins followed by compound wash out measured after 10 to 14 days by clonogenic assay relative to control; assay type: functional
Summary of the method: (§2)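 Clonogenic radiosensitization. Cells (300000 per dish, DMEM/F12) were grown 24 h at 37 °C, 5% CO₂, then exposed to compound for 30 min. Hypoxic dishes were degassed by six vacuum/N₂ cycles, and all dishes were shaken 30 min at room temperature. Dishes were ⁶⁰Co γ-irradiated (0–20 Gy) under N₂ or air, then trypsinized and replated. Colonies were grown 10−14 days, stained, and counted, in triplicate. Surviving fractions at 18 Gy were taken from survival plots.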

[4] = test system: HeLa; assay: Cytotoxicity against human HeLa cells assessed as survival fraction under hypoxic condition to hypoxic condition plus sensitizer at 0.5 mM after 30 mins by clonogenic assay relative to control
[5] = test system: EMT6; assay: Cytotoxicity against mouse EMT6 cells assessed as survival fraction ratio under hypoxic condition at 0.5 mM incubated for 30 mins followed by compound wash out measured after 10 to 14 days by clonogenic assay relative to control; assay type: functional; summary of the method: as §2
[6] = test system: EMT6; assay: Cytotoxicity against mouse EMT6 cells after 3 days by MTT assay; assay type: functional, cell-based; settings: EMT6, 72 h
Summary of the method: (§3)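 MTT assay. Exponentially growing cells were seeded at 8 × 10² cells/well and held 24 h at 37 °C in 5% CO₂. Compound from a 2 mM stock in 95% ethanol was added, with a maximum final concentration of 1 mM. Exposure lasted 3 days at 37 °C. MTT was added for 4 h, formazan dissolved in DMSO, and absorbance read at 540 nm. IC50s were estimated from survival plots.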

[7] = Cytotoxicity against human MOO6X cells after 3 days by MTT assay; assay type: functional, cell-based; settings: 72 h; summary of the method: as §3
[8] = Cytotoxicity against mouse KBALB cells after 3 days by MTT assay; assay type: functional, cell-based; settings: 72 h; summary of the method: as §3
[9] = Cytotoxicity against mouse KBALB-STK cells after 3 days by MTT assay; assay type: functional, cell-based; settings: 72 h; summary of the method: as §3
[10] = test system: HeLa; assay: Cytotoxicity against human HeLa cells after 3 days by MTT assay; assay type: functional, cell-based; settings: 72 h; summary of the method: as §3
[11] = Ratio of IAZA IC50 to compound IC50 for human MOO6X cells; assay type: functional
[12] = test system: EMT6; assay: Cytotoxicity against mouse EMT6 cells assessed as survival fraction ratio under hypoxic condition at 0.1 to 1 mM after 6 hrs relative to control; assay type: functional

SMILES: O=[N+]([O-])c1nccn1/C=C/COC[C@H]1OC(O)[C@H](O)[C@@H](O)[C@@H]1O (mixture of isomers)
- inhibition [1]: Active
- ED50 [2]: 500 µM
- Ratio [3]: 1.3
- Ratio [4]: 1.7
- Ratio [5]: 1.4
- IC50 [6]: > 1000 µM

SMILES: O=[N+]([O-])c1nccn1CC(O)COC[C@H]1OC(O)[C@H](O)[C@@H](O)[C@@H]1O (mixture of isomers)
- IC50 [7]: 50 µM
- Ratio [3]: 1
- Ratio [4]: 1.2
- Ratio [5]: 1
- IC50 [8]: 500 µM
- IC50 [9]: 500 µM
- IC50 [10]: 500 µM
- Ratio IC50 [11]: 10
- IC50 [6]: 600 µM

SMILES: O=[N+]([O-])c1nccn1[C@H]1O[C@H](C[123I])[C@@H](O)[C@@H]1O [IODOAZOMYCIN ARABINOSIDE]
- Ratio [12]: 1.5
- IC50 [7]: > 1000 µM
- IC50 [8]: 500 µM
- IC50 [9]: 500 µM
- IC50 [10]: > 1000 µM
- IC50 [6]: > 1000 µM

SMILES: O=[N+]([O-])c1nccn1CC([18F])COC[C@H]1OC(O)[C@H](O)[C@@H](O)[C@@H]1O (mixture of isomers)
- IC50 [7]: > 1000 µM
- Ratio [3]: 1.3
- Ratio [4]: 1.3
- Ratio [5]: 1.2
- IC50 [8]: > 1000 µM
- IC50 [9]: > 1000 µM
- IC50 [10]: > 1000 µM
- IC50 [6]: > 1000 µM
